Calb FLC – affects C. albicans growth with fluconazole; C. albicans CaCi-2 (fluconazole-resistant clinical isolate) + fluconazole, Alamar Blue growth, 48 h; growth inhibition, % (concentration not given with the values); 0.57% of 300,000 active;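 active = growth inhibition above about 58% in most replicates, limit read from the data, passing the limit was not always enough; inconclusive = exactly half the replicates above a set limit; inactive = most replicates below a set limit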;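 also: all wells also contain fluconazole at 8 µg/ml as a sub-toxic cotreatment; 0% = median of DMSO wells and 100% = median of geldanamycin control wells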
T cruzi inh – T. cruzi replication inhibition | T. cruzi beta-gal in NIH3T3, luminescence, 90 h | inhibition, % (no concentration beside the values) | 1.4% of 300,000 active;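 active = mean inhibition across valid replicates above about 55%, limit read from the data; inconclusive = mean below that limit but half or more replicates reach it; inactive = mean below it, under half of replicates reach it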;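 also: signal also drops with host cell toxicity which is not excluded here; 0% = plate median of DMSO wells and 100% = zero luminescence signal; higher percent means less beta-gal luminescence so fewer parasites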
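System: NIH/3T3 fibroblasts plus reporter T. cruzi. Medium: DMEM plus 2% FBS. Probe or stimulus: 5000 reporter trypomastigotes per well. Compound: single 50 nL compound addition per well in DMSO. Incubation: co-culture of at least 90 h after 3 h attachment. Detection: GalScreen β-gal luminescence, detergent lysis, 60 min. Evaluation: parasite load inhibition, %.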
HSF1 inh – HSF1 inhibition; NIH3T3-HGL HSE-luciferase, MG132-induced, luminescence 8 h; active compounds read low; activity change, negative = inhibition, % at 7.5 µM (by protocol); 0.77% of 300,000 active;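 active = more than half of replicate wells show activity change below -50%, luminescence cut by over half; inconclusive = some wells, but at most half, below -50%; inactive = no replicate well below -50%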;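 also: luciferase reports HSF-1 transcriptional activity via heat shock element; 0% = median of DMSO wells and -100% = zero luminescence signal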
HSF-1 act – increases HSF-1 driven luciferase reporter signal. NIH3T3-HGL HSF-1 luciferase reporter, MG132, 8 h; 100% = twice DMSO control signal. activation, % at 9 µM. 1.7% of 300,000 active. AID 504408;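 active = mean replicate activation of at least 50% with a set share of replicates each reaching 50%; inconclusive = only one of those two conditions met; inactive = mean below 50% and too few replicates reaching it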;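 also: 0% = median of the neutral control wells and 100% = twice that signal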
HIF act – HIF pathway transcriptional activation. activation, % at 7.5 µM (by protocol). 0.32% of 300,000 active. U2OS HRE-luciferase reporter, luminescence; normalized: DMSO 0%, desferrioxamine 100%. AID 1910;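 active = mean activation of at least 10% of the iron chelator positive control signal, with at least half of replicates also reaching 10%; inconclusive = mean and replicate majority disagree about reaching 10%; inactive = mean and most replicates under 10%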
Active calls of the source: *. This is a sample that favours compounds with a hit; in the whole collection about 4.4% have one here.

CC(C)(CNc1ccc(S(=O)(=O)C(F)(F)F)cc1[N+](=O)[O-])N1CCOCC1 was read as Calb FLC 12.8, T cruzi inh 55.3*, HSF1 inh 3.2, HSF-1 act 8.6 and HIF act -0.1.
Screening Cc1cnc(NC(=O)COc2ccccc2)s1 returned Calb FLC -7.3, T cruzi inh -8.4, HSF1 inh 27.1, HSF-1 act 61.4* and HIF act 2.1.
Clc1ccc(-n2cc(COCc3ccccc3)nn2)cc1 was read as Calb FLC 3.1, T cruzi inh 0.6, HSF1 inh 28.1, HSF-1 act 61.3* and HIF act 0.9.
`NC(=O)CSc1ncnc2c1nnn2Cc1ccc(F)cc1` gave Calb FLC 9.5, T cruzi inh 25.1, HSF1 inh 19.4, HSF-1 act 19.8 and HIF act -0.2.
For COCc1cc(C)nc(SCC[N+](C)(C)CC(=O)Nc2cccc(C(F)(F)F)c2)c1C#N the results were Calb FLC -36.0, T cruzi inh -12.9, HSF1 inh 2.2, HSF-1 act 3.8 and HIF act -0.5.
For Cc1cc(C(=O)NCCC2=CCCCC2)no1 the results were Calb FLC -0.6, T cruzi inh -4.7, HSF1 inh 14.8, HSF-1 act 51.2* and HIF act 1.8.
O=S(=O)(c1ccc(F)cc1)c1nc(-c2ccccc2F)oc1N1CCCCC1 was read as Calb FLC 10.5, T cruzi inh 70.7*, HSF1 inh 1.6, HSF-1 act -8.2 and HIF act 0.1.
For CC1(C)C(=O)OC(c2ccc([N+](=O)[O-])cc2)C(C)(C)C1=O (stereo not drawn) the results were Calb FLC 3.1, T cruzi inh -1.3, HSF1 inh -9.9, HSF-1 act -6.4 and HIF act -3.5.
For COc1ccc(C2CC(c3cccs3)=NN2C(=O)CSC2=NN3CCCC(=O)N=C3S2)cc1 (stereo not drawn) the results were Calb FLC -2.1, T cruzi inh 9.9, HSF1 inh 6.7, HSF-1 act -8.1 and HIF act 0.0.
CCCNC(=O)CCn1cc(-c2ccc(OC)cc2)nc1-c1ccncc1 was read as Calb FLC -4.1, T cruzi inh -26.0, HSF1 inh -4.7, HSF-1 act -18.0 and HIF act -0.5.
`CCOC(=O)C1=C(C)NC(=O)NC1c1ccc(NC(C)=O)cc1` (stereo not drawn) gave Calb FLC -1.5, T cruzi inh -2.0, HSF1 inh -0.8, HSF-1 act -5.3 and HIF act 0.1.
`CCCCN(CCCNC(=O)C1CCN(S(=O)(=O)CC)CC1)c1ccccc1` gave Calb FLC 4.1, T cruzi inh 0.9, HSF1 inh 34.6, HSF-1 act 64.3* and HIF act -0.4.
For Cc1cc(=O)c2n(Cc3ccccc3Cl)nc[n+]2[nH]1 the results were Calb FLC -11.0, T cruzi inh 3.8, HSF1 inh 53.8, HSF-1 act 91.3* and HIF act -0.9.
For N#C/C(=N\O)c1nc2ccccc2s1 the results were Calb FLC 25.1, T cruzi inh -0.6, HSF1 inh -31.0, HSF-1 act -46.9 and HIF act -1.0.
For CCN(CC)S(=O)(=O)c1cccc2cccnc12 the results were Calb FLC 0.4, T cruzi inh 13.7, HSF1 inh 2.8, HSF-1 act 13.3 and HIF act 0.7.
Screening CC1=CC(=O)C=C(C)C1=NOC(=O)/C=C\c1ccccc1 returned Calb FLC 35.3, T cruzi inh -31.0, HSF1 inh 42.2, HSF-1 act 64.8* and HIF act -0.5.
`CC(=O)NCC1CCCN(Cc2cn(-c3ccccc3)nc2-c2ccc3c(c2)OCO3)C1` (stereo not drawn) gave Calb FLC 10.8, T cruzi inh 4.7, HSF1 inh 9.1, HSF-1 act 19.7 and HIF act -0.4.
Screening CC1Sc2ccc(S(=O)(=O)CCC(=O)Nc3cc(F)ccc3F)cc2NC1=O (stereo not drawn) returned Calb FLC -6.0, T cruzi inh 3.4, HSF1 inh 3.3, HSF-1 act 1.1 and HIF act 0.0.
`O=C(c1c(F)cccc1F)N1CCC(n2nnc3cc(C(F)(F)F)ccc32)CC1` gave Calb FLC -5.0, T cruzi inh 3.5, HSF1 inh -13.5, HSF-1 act -9.0 and HIF act -2.7.
Screening Cc1ccc(CNS(=O)(=O)c2cn(C)c(=O)n(C)c2=O)cc1 returned Calb FLC -1.3, T cruzi inh -13.6, HSF1 inh -2.8, HSF-1 act -5.7 and HIF act -0.3.
For Cc1cc(C)nc(Oc2ccc([N+](=O)[O-])cc2)n1 the results were Calb FLC -0.4, T cruzi inh -7.0, HSF1 inh 4.4, HSF-1 act 17.5 and HIF act -0.3.
For CC1(C)CN(c2ccccc2)N(C(=O)c2ccc(C#N)cc2)C1=O the results were Calb FLC 85.0*.
COc1ccc2nc(NC(=S)N(C)C)sc2c1 was read as Calb FLC inconclusive, T cruzi inh 60.0*, HSF1 inh 25.3, HSF-1 act 34.1 and HIF act 1.0.
For COc1ccc(/C=N/OCC(=O)NC(c2ccccc2)c2ccccc2)cc1OC the results were Calb FLC -6.0, T cruzi inh 56.6*, HSF1 inh 14.1, HSF-1 act 5.1 and HIF act -0.8.
Screening Cn1c2c(c(=O)n1-c1ccccc1)CSCC2 returned Calb FLC 1.2, T cruzi inh -1.6, HSF1 inh -4.2, HSF-1 act -11.4 and HIF act -0.2.
O=C(CSc1nncs1)Nc1ccc2[nH]c(=O)[nH]c2c1 was read as Calb FLC 0.6, T cruzi inh -1.7, HSF1 inh -3.2, HSF-1 act 2.7 and HIF act 0.6.
Screening COc1cccc(/C=N/NC(=O)c2nc(-c3ccccc3)cc(-c3ccccc3)n2)c1O returned Calb FLC 113.7*, T cruzi inh 5.9, HSF1 inh 0.9, HSF-1 act 1.8 and HIF act 10.9*.
Screening Cc1ccc(O)c(C(=O)c2cnc3c(c2)c(=O)n(C)c(=O)n3C)c1 returned Calb FLC -5.3, T cruzi inh -1.2, HSF1 inh 2.7, HSF-1 act 26.5 and HIF act 0.0.
Screening COc1ccc(C2C(CC(=O)O)=C(Nc3ccccc3)C(=O)N2c2ccccc2)cc1 (stereo not drawn) returned Calb FLC -23.9, T cruzi inh -7.7, HSF1 inh 30.8, HSF-1 act 64.1* and HIF act 1.9.

Compound activity (PubChem BioAssay)
